Assay results taken from ChEMBL document CHEMBL1275556, “High prevalence of plasmid-mediated quinolone resistance genes qnr and aac(6')-Ib-cr in clinical isolates of Enterobacteriaceae from nine teaching hospitals in China” (2008).

Experiments:
[1] = tested on: Citrobacter freundii; test: Antimicrobial activity against aac(6')-Ib-cr-positive Citrobacter freundii TJ15 harboring GyrA T83I, ParC S80I mutant, wild-type GyrB, qnrB genes by agar dilution method; type: functional
Procedure, shortened: (§1)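 MICs were determined by the CLSI agar dilution method (M7-A7) and interpreted against CLSI M100-S17 breakpoints.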

[2] = tested on: Klebsiella pneumoniae; test: Antimicrobial activity against aac(6')-Ib-cr-positive Klebsiella pneumoniae GZ40T harboring qnrB gene by agar dilution method
[3] = tested on: Klebsiella pneumoniae; test: Antimicrobial activity against aac(6')-Ib-cr-positive Klebsiella pneumoniae SY26 harboring GyrA S83I, ParC S80I mutant, wild-type GyrB and qnrB genes by agar dilution method; type: functional
Procedure, shortened: (§2)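 MICs were determined on clinical isolates by CLSI agar dilution (M7-A7) and interpreted against CLSI M100-S17 breakpoints.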

[4] = tested on: Escherichia coli; test: Antimicrobial activity against aac(6')-Ib-cr-negative Escherichia coli PU12 harboring GyrA S83L mutant, wild-type GyrB, ParC and qnrS genes by agar dilution method; type: functional; procedure, shortened: as §1
[5] = tested on: Klebsiella pneumoniae; test: Antimicrobial activity against aac(6')-Ib-cr-positive Klebsiella pneumoniae JN132T harboring qnrB gene by agar dilution method; type: functional
Procedure, shortened: (§3)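 Transconjugants were made by conjugating a qnr/aac(6')-Ib-cr donor with azide-resistant E. coli J53. Selection used Trypticase soy agar with sodium azide 150 µg/ml and sulfamethoxazole 180 µg/ml. […] MICs were read by CLSI agar dilution (M7-A7) and interpreted per M100-S17.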

[6] = tested on: Klebsiella pneumoniae; test: Antimicrobial activity against aac(6')-Ib-cr-positive Klebsiella pneumoniae JN41 harboring GyrA S83I, ParC S80I mutant, wild-type GyrB and qnrB genes by agar dilution method; type: functional; procedure, shortened: as §2
[7] = tested on: Klebsiella pneumoniae; test: Antimicrobial activity against aac(6')-Ib-cr-positive Klebsiella pneumoniae GZ40 harboring GyrA S83I, ParC S80I mutant, wild-type GyrB and qnrB genes by agar dilution method; type: functional; procedure, shortened: as §1
[8] = tested on: Enterobacter cloacae; test: Antimicrobial activity against aac(6')-Ib-cr-positive Enterobacter cloacae FJ63 harboring GyrA S83I, GyrA D87A, ParC S80I mutant, wild-type GyrB and qnrS genes by agar dilution method; type: functional
[9] = tested on: Enterobacter cloacae; test: Antimicrobial activity against aac(6')-Ib-cr-negative Enterobacter cloacae FJ61 harboring GyrA S83I, GyrA D87A, ParC S80I mutant, wild-type GyrB and qnrS genes by agar dilution method; type: functional
[10] = tested on: Enterobacter cloacae; test: Antimicrobial activity against aac(6')-Ib-cr-negative Enterobacter cloacae SH39 harboring GyrA S83I, ParC S80I mutant, wild-type GyrB and qnrA genes by agar dilution method; type: functional
[11] = tested on: Klebsiella pneumoniae; test: Antimicrobial activity against aac(6')-Ib-cr-positive Klebsiella pneumoniae JN41T harboring qnrB gene by agar dilution method; type: functional; procedure, shortened: as §3
[12] = tested on: Citrobacter freundii; test: Antimicrobial activity against aac(6')-Ib-cr-positive Citrobacter freundii JN1T by agar dilution method; type: functional; procedure, shortened: as §1
[13] = tested on: Enterobacter cloacae; test: Antimicrobial activity against aac(6')-Ib-cr-negative Enterobacter cloacae SH39T harboring qnrA gene by agar dilution method; type: functional
[14] = tested on: Escherichia coli; test: Antimicrobial activity against Escherichia coli J53 harboring wild-type GyrA, ParC, GyrB genes by agar dilution method
[15] = tested on: Citrobacter freundii; test: Antimicrobial activity against aac(6')-Ib-cr-positive Citrobacter freundii JS33T harboring qnrA gene by agar dilution method; type: functional; procedure, shortened: as §1
[16] = tested on: Citrobacter freundii; test: Antimicrobial activity against aac(6')-Ib-cr-negative Citrobacter freundii JN64 harboring GyrA T83I, wild-type ParC, GyrB and qnrA genes by agar dilution method; type: functional; procedure, shortened: as §1
[17] = tested on: Escherichia coli; test: Antimicrobial activity against aac(6')-Ib-cr-positive Escherichia coli FJ3T harboring wild-type GyrA, ParC, GyrB and qnrB genes by agar dilution method
[18] = tested on: Klebsiella pneumoniae; test: Antimicrobial activity against aac(6')-Ib-cr-negative Klebsiella pneumoniae SY22T harboring qnrS gene by agar dilution method; type: functional; procedure, shortened: as §1
[19] = tested on: Citrobacter freundii; test: Antimicrobial activity against aac(6')-Ib-cr-positive Citrobacter freundii PU55T harboring wild-type GyrA, ParC, GyrB and qnrA genes by agar dilution method
[20] = tested on: Enterobacter cloacae; test: Antimicrobial activity against aac(6')-Ib-cr-negative Enterobacter cloacae FJ67T harboring qnrS gene by agar dilution method; type: functional
[21] = tested on: Enterobacter cloacae; test: Antimicrobial activity against aac(6')-Ib-cr-negative Enterobacter cloacae GZ47 harboring qnrB and qnrS genes by agar dilution method; type: functional
[22] = tested on: Citrobacter freundii; test: Antimicrobial activity against aac(6')-Ib-cr-negative Citrobacter freundii JN64T harboring qnrA gene by agar dilution method; type: functional; procedure, shortened: as §1
[23] = tested on: Enterobacter cloacae; test: Antimicrobial activity against aac(6')-Ib-cr-negative Enterobacter cloacae FJ67 harboring […] and qnrS genes by agar dilution method; type: functional
[24] = tested on: Escherichia coli; test: Antimicrobial activity against aac(6')-Ib-cr-positive Escherichia coli FJ3 harboring GyrA S83L, ParC S80R mutant, wild-type GyrB and qnrB genes by agar dilution method; type: functional; procedure, shortened: as §1
[25] = tested on: Enterobacter cloacae; test: Antimicrobial activity against aac(6')-Ib-cr-negative Enterobacter cloacae WH42 harboring wild-type GyrA, ParC, GyrB and qnrA genes by agar dilution method; type: functional
[26] = tested on: Klebsiella pneumoniae; test: Antimicrobial activity against aac(6')-Ib-cr-positive Klebsiella pneumoniae WH99T harboring qnrB gene by agar dilution method; type: functional; procedure, shortened: as §3
[27] = tested on: Citrobacter freundii; test: Antimicrobial activity against aac(6')-Ib-cr-positive Citrobacter freundii JS33 harboring GyrA T83I mutant, wild-type ParC, GyrB, qnrA and qnrB genes by agar dilution method; type: functional; procedure, shortened: as §1
[28] = tested on: Enterobacter cloacae; test: Antimicrobial activity against aac(6')-Ib-cr-positive Enterobacter cloacae FJ63T harboring qnrS gene by agar dilution method; type: functional
[29] = tested on: Enterobacter cloacae; test: Antimicrobial activity against aac(6')-Ib-cr-negative Enterobacter cloacae GZ51T harboring qnrA gene by agar dilution method; type: functional
[30] = tested on: Enterobacter cloacae; test: Antimicrobial activity against aac(6')-Ib-cr-negative Enterobacter cloacae GZ51 harboring qnrA gene by agar dilution method; type: functional
[31] = tested on: Enterobacter cloacae; test: Antimicrobial activity against aac(6')-Ib-cr-negative Enterobacter cloacae WH42T harboring qnrA gene by agar dilution method; type: functional
[32] = tested on: Escherichia coli; test: Antimicrobial activity against aac(6')-Ib-cr-negative Escherichia coli PU12T harboring wild-type GyrA, GyrB, ParC and qnrS genes by agar dilution method; type: functional; procedure, shortened: as §1
[33] = tested on: Klebsiella pneumoniae; test: Antimicrobial activity against aac(6')-Ib-cr-negative Klebsiella pneumoniae SY22 harboring GyrA S83I, ParC S80I mutant, wild-type GyrB and qnrS genes by agar dilution method; type: functional; procedure, shortened: as §1
[34] = tested on: Klebsiella pneumoniae; test: Antimicrobial activity against aac(6')-Ib-cr-positive Klebsiella pneumoniae JN132 harboring GyrA S83I, ParC S80I mutant, wild-type GyrB and qnrB genes by agar dilution method; type: functional; procedure, shortened: as §2
[35] = tested on: Citrobacter freundii; test: Antimicrobial activity against aac(6')-Ib-cr-positive Citrobacter freundii TJ15T harboring wild-type GyrA, ParC, GyrB genes by agar dilution method; type: functional; procedure, shortened: as §1
[36] = tested on: Klebsiella pneumoniae; test: Antimicrobial activity against aac(6')-Ib-cr-positive Klebsiella pneumoniae SY26T harboring wild-type GyrA, ParC, GyrB and qnrB genes by agar dilution method; type: functional
Procedure, shortened: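 Transconjugants were made by conjugating a qnr/aac(6')-Ib-cr donor with azide-resistant E. coli J53. MICs were read by CLSI agar dilution (M7-A7) and interpreted per M100-S17.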

[37] = tested on: Citrobacter freundii; test: Antimicrobial activity against aac(6')-Ib-cr-positive Citrobacter freundii JN1 harboring GyrA T83I, ParC S80I mutant, wild-type GyrB and qnrA genes by agar dilution method; type: functional; procedure, shortened: as §1
[38] = tested on: Citrobacter freundii; test: Antimicrobial activity against aac(6')-Ib-cr-positive Citrobacter freundii PU55 harboring GyrA T83I, ParC S80I mutant, wild-type GyrB, qnrA genes by agar dilution method; type: functional; procedure, shortened: as §1
[39] = tested on: Klebsiella pneumoniae; test: Antimicrobial activity against aac(6')-Ib-cr-positive Klebsiella pneumoniae WH99 harboring wild-type GyrA, ParC, GyrB and qnrB genes by agar dilution method; type: functional; procedure, shortened: as §2
[40] = tested on: Enterobacter cloacae; test: Antimicrobial activity against aac(6')-Ib-cr-negative Enterobacter cloacae GZ47T harboring qnrB gene by agar dilution method; type: functional
[41] = tested on: Enterobacter cloacae; test: Antimicrobial activity against aac(6')-Ib-cr-negative Enterobacter cloacae FJ61T harboring qnrS gene by agar dilution method; type: functional

Measured: MIC

CO[C@@]1(NC(=O)Cc2cccs2)C(=O)N2C(C(=O)O)=C(COC(N)=O)CS[C@@H]21 [CEFOXITIN]
256 µg/mL: [1] | [3] | [8] | [9] | [21] | [39]
8 µg/mL: [22] | [24] | [33]
32 µg/mL: [7] | [40]
16 µg/mL: [36]
64 µg/mL: [5] | [26] | [34] | [35]
2 µg/mL: [2] | [11] | [12] | [14] | [15] | [17] | [19] | [31]
> 256 µg/mL: [10] | [16] | [23] | [25] | [27] | [30] | [37] | [38]
4 µg/mL: all other assays above

C[C@@H](O)[C@H]1C(=O)N2C(C(=O)O)=C(S[C@@H]3CN[C@H](C(=O)N(C)C)C3)[C@H](C)[C@H]12 [MEROPENEM]
0.125 µg/mL: [3] | [7] | [10] | [25] | [27] | [37]
0.064 µg/mL: [28] | [30]
1 µg/mL: [8]
0.25 µg/mL: [9] | [16] | [38]
0.032 µg/mL: [1] | [5] | [6] | [15] | [17] | [20] | [21] | [23] | [24] | [34] | [39]
0.016 µg/mL: all other assays above
